Here are results for 23 molecules from ChEMBL document CHEMBL1152126 (Bioorg Med Chem, 2008).

In test [1] the target is 72 kDa type IV collagenase (Homo sapiens, UniProt P08253). Kind of test: Inhibition of human recombinant pro-MMP2 by spectrofluorimeter. A digest of the protocol:
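Pro-MMP-2 activated with […], 37 °C, 2 h. Assay: 1–2 nM enzyme in 50 mM Tris–HCl pH 7.5, 150 mM NaCl, 5 mM CaCl₂, 25 °C; 30 min inhibitor preincubation, then quenched fluorogenic substrate.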

In test [2] the target is Stromelysin-1 (Homo sapiens, UniProt P08254). Put plainly: Inhibition of human recombinant MMP3 catalytic domain by spectrofluorimeter. The essentials: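 MMP-3 human recombinant catalytic domain (1–2 nM) was assayed in 50 mM Tris–HCl pH 7.5, 5 mM CaCl₂, […] at 25 °C. Enzyme and inhibitor were preincubated for 30 min before quenched fluorogenic substrate was added. Triplicate percent inhibition was taken at 5–7 inhibitor concentrations spanning 20–80% inhibition.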
Chain of Stromelysin-1 (P08254 whole entry, the tested form may be a part): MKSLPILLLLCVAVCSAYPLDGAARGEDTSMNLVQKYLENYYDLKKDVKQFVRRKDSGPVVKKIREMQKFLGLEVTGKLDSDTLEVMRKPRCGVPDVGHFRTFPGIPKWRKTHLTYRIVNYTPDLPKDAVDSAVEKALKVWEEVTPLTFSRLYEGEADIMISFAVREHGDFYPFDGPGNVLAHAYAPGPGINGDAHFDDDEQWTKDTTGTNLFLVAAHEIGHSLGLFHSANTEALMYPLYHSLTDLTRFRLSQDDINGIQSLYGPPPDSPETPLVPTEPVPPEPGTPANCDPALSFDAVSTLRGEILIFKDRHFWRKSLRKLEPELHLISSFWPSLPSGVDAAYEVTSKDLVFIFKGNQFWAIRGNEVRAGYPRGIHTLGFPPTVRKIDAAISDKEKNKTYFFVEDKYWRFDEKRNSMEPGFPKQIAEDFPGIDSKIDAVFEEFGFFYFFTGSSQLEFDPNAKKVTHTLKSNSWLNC

The target in test [3] is Matrix metalloproteinase-9 (Homo sapiens, UniProt P14780). Kind of test: Inhibition of human recombinant pro-MMP9 by spectrofluorimeter. A digest of the protocol:
(§1)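 Pro-enzymes (human recombinant) freshly activated with […] at 37 °C for 2 h. Activated MMP at 1–2 nM in 50 mM Tris–HCl pH 7.5, 150 mM NaCl, 5 mM CaCl₂ at 25 °C, preincubated 30 min with inhibitor before quenched fluorogenic substrate. Percent inhibition from triplicates at 5–7 concentrations within the 20–80% range.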

Test [4] has as its target Matrix metalloproteinase-14 (Homo sapiens, UniProt P50281). Kind of test: Inhibition of human recombinant MMP14 catalytic domain by spectrofluorimeter. The essentials: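 Human recombinant MT1-MMP catalytic domain at 1–2 nM in 50 mM Tris–HCl pH 7.5, 150 mM NaCl, 5 mM CaCl₂ at 25 °C. Inhibitors at 5–7 concentrations preincubated with enzyme for 30 min, then quenched fluorogenic peptide substrate added. Percent inhibition measured in triplicate within a 20–80% inhibition range.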

Test [5] concerns the target T1, Interstitial collagenase (Homo sapiens, UniProt P03956).
T1 sequence (P03956 whole entry): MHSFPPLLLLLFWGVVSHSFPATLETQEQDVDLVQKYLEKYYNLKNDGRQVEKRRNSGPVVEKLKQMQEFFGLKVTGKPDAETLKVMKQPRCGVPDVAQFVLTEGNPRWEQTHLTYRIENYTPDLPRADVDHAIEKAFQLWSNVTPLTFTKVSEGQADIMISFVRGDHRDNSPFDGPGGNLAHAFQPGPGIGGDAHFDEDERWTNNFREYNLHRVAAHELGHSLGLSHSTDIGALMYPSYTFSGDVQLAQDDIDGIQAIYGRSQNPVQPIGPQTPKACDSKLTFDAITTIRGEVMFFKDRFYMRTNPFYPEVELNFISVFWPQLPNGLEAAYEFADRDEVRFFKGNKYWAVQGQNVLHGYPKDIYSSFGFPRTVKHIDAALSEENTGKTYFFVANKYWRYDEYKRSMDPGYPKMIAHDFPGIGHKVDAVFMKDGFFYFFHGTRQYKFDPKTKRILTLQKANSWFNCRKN
Kind of test: Inhibition of human recombinant pro-MMP1 by spectrofluorimeter.

Test [6] has as its target T2, Matrilysin (Homo sapiens, UniProt P09237).
T2 sequence (P09237 whole entry): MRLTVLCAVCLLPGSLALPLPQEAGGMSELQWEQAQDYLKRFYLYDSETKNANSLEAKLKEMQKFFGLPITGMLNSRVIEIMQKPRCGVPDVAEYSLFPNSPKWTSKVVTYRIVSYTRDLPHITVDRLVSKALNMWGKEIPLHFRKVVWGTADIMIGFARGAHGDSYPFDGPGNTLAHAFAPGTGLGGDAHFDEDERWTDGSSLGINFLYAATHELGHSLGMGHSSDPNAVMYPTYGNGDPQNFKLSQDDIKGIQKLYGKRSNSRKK
Put plainly: Inhibition of human recombinant pro-MMP7 by spectrofluorimeter. A digest of the protocol: as §1

Test [7] is filed under the species Homo sapiens. Kind of test: Selectivity ratio of IC50 for human recombinant pro-MMP2 to IC50 for human recombinant pro-MMP1.

Calls of active or inactive are those of the source. The rule behind the calls is not given here.

Chain of Matrix metalloproteinase-9 (P14780 whole entry): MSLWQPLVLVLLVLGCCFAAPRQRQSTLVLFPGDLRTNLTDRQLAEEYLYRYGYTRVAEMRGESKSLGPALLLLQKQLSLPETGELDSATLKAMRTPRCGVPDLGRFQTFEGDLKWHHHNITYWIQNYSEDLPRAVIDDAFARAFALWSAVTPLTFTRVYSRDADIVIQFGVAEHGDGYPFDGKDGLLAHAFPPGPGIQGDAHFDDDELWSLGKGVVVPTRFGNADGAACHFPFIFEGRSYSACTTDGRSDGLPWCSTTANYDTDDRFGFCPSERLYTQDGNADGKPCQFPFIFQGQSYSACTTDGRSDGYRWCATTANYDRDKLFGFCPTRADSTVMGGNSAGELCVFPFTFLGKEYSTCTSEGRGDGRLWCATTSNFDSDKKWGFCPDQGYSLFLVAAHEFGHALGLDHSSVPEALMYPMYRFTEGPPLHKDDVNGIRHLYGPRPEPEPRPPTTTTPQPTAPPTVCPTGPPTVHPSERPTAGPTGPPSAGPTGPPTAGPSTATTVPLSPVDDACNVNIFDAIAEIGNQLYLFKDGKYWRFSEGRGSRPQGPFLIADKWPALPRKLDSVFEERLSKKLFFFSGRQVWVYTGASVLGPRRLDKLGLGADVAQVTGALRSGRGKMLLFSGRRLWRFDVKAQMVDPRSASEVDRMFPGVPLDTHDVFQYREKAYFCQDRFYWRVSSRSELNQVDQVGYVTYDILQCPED
Chain of 72 kDa type IV collagenase (P08253 whole entry): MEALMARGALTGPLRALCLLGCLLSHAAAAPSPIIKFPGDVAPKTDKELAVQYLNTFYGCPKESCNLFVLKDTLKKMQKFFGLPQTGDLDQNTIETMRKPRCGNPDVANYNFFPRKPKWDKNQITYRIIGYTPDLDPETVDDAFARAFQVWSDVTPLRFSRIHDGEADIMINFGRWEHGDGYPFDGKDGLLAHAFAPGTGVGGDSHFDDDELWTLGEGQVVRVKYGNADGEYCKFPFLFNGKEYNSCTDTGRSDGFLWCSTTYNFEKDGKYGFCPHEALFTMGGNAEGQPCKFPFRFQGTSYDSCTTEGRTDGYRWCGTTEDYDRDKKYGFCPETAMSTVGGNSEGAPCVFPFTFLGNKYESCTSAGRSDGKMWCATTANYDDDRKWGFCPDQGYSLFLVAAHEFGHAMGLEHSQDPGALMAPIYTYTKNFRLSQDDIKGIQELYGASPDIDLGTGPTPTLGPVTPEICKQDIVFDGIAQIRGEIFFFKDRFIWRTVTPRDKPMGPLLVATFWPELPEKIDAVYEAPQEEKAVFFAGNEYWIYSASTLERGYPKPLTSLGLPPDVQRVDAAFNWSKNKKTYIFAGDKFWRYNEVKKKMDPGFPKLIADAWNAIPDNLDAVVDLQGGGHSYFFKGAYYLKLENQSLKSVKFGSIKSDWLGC

On to `CCCCCC/C=C(\CC(=O)NNS(=O)(=O)c1ccc(-c2ccc(Br)cc2)cc1)C(=O)N[C@@H](Cc1c(-c2ccccc2)[nH]c2ccccc12)C(=O)NC`, for which the IC50 in test [1] came to 1270 nM; in test [2], 174 nM; in test [3], 732 nM; in test [4], 3780 nM; in test [5] it was 2040 nM.
For the molecule `CNC(=O)[C@H](Cc1c[nH]c2ccccc12)NC(=O)[C@@H](CC(=O)NNS(=O)(=O)c1c(C(C)C)cc(C(C)C)cc1C(C)C)CC(C)C`, the results for the IC50 in test [1], in test [4] and in test [5] were 100 nM, 3100 nM and 4000 nM, respectively.
As for `CNC(=O)[C@H](Cc1c[nH]c2ccccc12)NC(=O)[C@@H](CC(=O)NNS(=O)(=O)c1ccc(N2C(=O)CCC2=O)cc1)CC(C)C`, the IC50 in test [1] was 79 nM; in test [2], 920 nM; in test [3], 8.5 nM; in test [6], 110 nM; in test [4], 720 nM; in test [5] it was 91 nM.
With `CCCCCCCCCCCCS(=O)(=O)NNC(=O)C[C@@H](CC(C)C)C(=O)N[C@@H](Cc1c[nH]c2ccccc12)C(=O)NC`, the IC50 in test [1] turned out to be 1400 nM; in test [4], 9700 nM; in test [5], 980 nM.
Turning to `CNC(=O)[C@H](Cc1c[nH]c2ccccc12)NC(=O)[C@@H](CC(=O)NNS(=O)(=O)c1ccccc1[N+](=O)[O-])CC(C)C`, the results for the half-maximal inhibitory concentration (IC50) in test [1], in test [4] and in test [5] were 320 nM, 1100 nM and 850 nM, respectively.
For `CNC(=O)[C@H](Cc1c[nH]c2ccccc12)NC(=O)/C(=C/CCc1ccccc1)CC(=O)NNS(=O)(=O)c1ccc(-c2ccc(Br)cc2)cc1`, the IC50 in test [1] is 310 nM; in test [2], 3860 nM; in test [3], 1250 nM; in test [4] it was 105 nM; in test [5] it was 1030 nM.
As for `CNC(=O)[C@H](Cc1c(-c2ccccc2)[nH]c2ccccc12)NC(=O)/C(=C/CCc1ccccc1)CC(=O)NNS(=O)(=O)c1ccc(-c2ccc(Br)cc2)cc1`, the IC50 in test [1] stood at 65 nM; in test [2], 463 nM; in test [3], 827 nM; in test [5], 1080 nM. Besides, the outcome in test [4] was inactive.
For the molecule `CNC(=O)[C@H](Cc1c[nH]c2ccccc12)NC(=O)[C@@H](CC(=O)NO)CC(C)C` [ILOMASTAT], the figures for the IC50 in test [2] and in test [4] were 26 nM and 5.2 nM, respectively.
With `CNC(=O)[C@H](Cc1c[nH]c2ccccc12)NC(=O)[C@@H](CC(=O)NNS(=O)(=O)c1ccccc1N)CC(C)C`, the IC50 came to 92 nM in test [1], 730 nM in test [4] and 93 nM in test [5].
For `CNC(=O)[C@H](Cc1c[nH]c2ccccc12)NC(=O)[C@@H](CC(=O)NNc1ccc([N+](=O)[O-])cc1[N+](=O)[O-])CC(C)C`, in that order: 10000 nM, greater than 10000 nM and greater than 10000 nM.
As to `CNC(=O)[C@H](Cc1c[nH]c2ccccc12)NC(=O)[C@@H](CC(=O)NNS(=O)(=O)c1ccc(-c2ccc(Br)cc2)cc1)CC(C)C`, the 50% inhibitory concentration (IC50) in test [1] came out at 9.8 nM; in test [2], 1700 nM; in test [3], 3 nM; in test [6] it was 475 nM; in test [4] it was 17000 nM; in test [5], 30 nM. For the same molecule, the Ki in test [1] was found to be 8.5 nM; in test [2], 415 nM; in test [3] it was 3.6 nM; in test [6], 523 nM; in test [4], 1900 nM.
As to `CCCCCC/C=C(\CC(=O)NNS(=O)(=O)c1ccc(-c2ccc(Br)cc2)cc1)C(=O)N[C@@H](Cc1c[nH]c2ccccc12)C(=O)NC`, the values for the IC50 in test [1], in test [2] and in test [3] were 1810 nM, 2540 nM and 2560 nM, respectively. For the same molecule, in test [4], the outcome was inactive.
In the case of `CNC(=O)[C@H](Cc1c[nH]c2ccccc12)NC(=O)[C@@H](CC(=O)NNS(=O)(=O)c1ccc(C)cc1)CC(C)C`, the IC50 in test [1] worked out at 24 nM; in test [4] it was 2600 nM; in test [5], 250 nM. Further, in test [7], the Ratio IC50 turned out to be 10.
For the molecule `CNC(=O)[C@H](Cc1c[nH]c2ccccc12)NC(=O)[C@@H](CC(=O)NNc1ccc([N+](=O)[O-])cc1)CC(C)C`, the IC50 in test [1] was 10000 nM; in test [4], greater than 10000 nM; in test [5], greater than 10000 nM.
Turning to `CCCCCCCCCCCCCCCCS(=O)(=O)NNC(=O)C[C@@H](CC(C)C)C(=O)N[C@@H](Cc1c[nH]c2ccccc12)C(=O)NC`, the IC50 was 300 nM in test [1], 5100 nM in test [4] and 440 nM in test [5].
Consider `CNC(=O)[C@H](Cc1c[nH]c2ccccc12)NC(=O)[C@@H](CC(=O)NNS(C)(=O)=O)CC(C)C`, for which the IC50 in test [1] came out at 740 nM; in test [4], 3700 nM; in test [5] it was 5600 nM.
Regarding `CNC(=O)[C@H](Cc1c(-c2ccccc2)[nH]c2ccccc12)NC(=O)[C@@H](CC(=O)NNS(=O)(=O)c1ccc(-c2ccc(Br)cc2)cc1)CC(C)C`, the IC50 in test [1] came to 247 nM; in test [2] it was 53 nM; in test [3], 18 nM; in test [4] it was 1240 nM; in test [5], 350 nM.
As to `CNC(=O)[C@H](Cc1c[nH]c2ccccc12)NC(=O)[C@@H](CC(=O)NNc1ccc(OC)cc1)CC(C)C`, the IC50 in test [1] is 10000 nM; in test [4], greater than 10000 nM; in test [5], 330 nM.
As to `CNC(=O)[C@H](Cc1c[nH]c2ccccc12)NC(=O)[C@@H](CC(=O)NNS(=O)(=O)c1ccc(Oc2ccccc2)cc1)CC(C)C`, the results for the IC50 in test [1], in test [4] and in test [5] were 45 nM, 2800 nM and 110 nM, respectively.
As to `CNC(=O)[C@H](Cc1c[nH]c2ccccc12)NC(=O)[C@@H](CC(=O)NNS(=O)(=O)c1ccc([N+](=O)[O-])cc1)CC(C)C`, the values for the IC50 in test [1], in test [4] and in test [5] were 310 nM, 1500 nM and 490 nM, respectively.
With `CNC(=O)[C@H](Cc1c[nH]c2ccccc12)NC(=O)[C@@H](CC(=O)NNS(=O)(=O)c1ccc(Cl)cc1)CC(C)C`, the values for the IC50 in test [1], in test [4] and in test [5] were 18 nM, 190 nM and 290 nM, respectively.
Take `CNC(=O)[C@H](Cc1c[nH]c2ccccc12)NC(=O)[C@@H](CC(=O)NNc1ccc(Cl)c(Cl)c1)CC(C)C`: the results for the IC50 in test [1], in test [4] and in test [5] were 10000 nM, 1000 nM and 5600 nM, respectively.
On to `CNC(=O)[C@H](Cc1c[nH]c2ccccc12)NC(=O)[C@@H](CC(=O)NNS(=O)(=O)c1ccc2ccccc2c1)CC(C)C`, for which the IC50 is 37 nM in test [1]; 1400 nM in test [2]; 11 nM in test [3]; 6150 nM in test [6]; 10000 nM in test [4]; 150 nM in test [5].

By IC50 is commonly meant the concentration that inhibits the measured activity by half. As a reminder, the Ki is a measure of affinity in units of concentration, obtained from inhibition or displacement.
